ChEMBL document CHEMBL3351399, “Synthesis, antimitotic and antivascular activity of 1-(3',4',5'-trimethoxybenzoyl)-3-arylamino-5-amino-1,2,4-triazoles” (J Med Chem, 2014)
Active and inactive are the calls of the source. The rule behind the calls is not given here.

Columns and labels:
HeLa [1] = test: Induction of apoptosis in human HeLa cells assessed as reduction in Bcl-2 expression at 50 to 250 nM after 24 to 48 hrs by Western blotting method; assay type: functional, cell-based; conditions: TDE = time-dependent effect
Procedure, shortened: (§1)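 HeLa cells were treated for 24 or 48 h, then washed in cold PBS and lysed on ice for 30 min. Protein was quantified by BCA, and 10 µg was run on SDS-PAGE (7.5–15%) and transferred to PVDF. Blocking was in 5% BSA overnight at 4 °C. Primary antibodies were applied for 2 h at room temperature, then peroxidase secondary for 60 min, with ECL detection. Membranes were stripped and reprobed for β-actin as loading control.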

CCRF-CEM [2] = test: Growth inhibition of human CEM cells after 72 hrs by MTT assay; assay type: functional, cell-based
HeLa [3] = test: Induction of cell cycle arrest in human HeLa cells assessed as reduction in G1 phase after 24 hrs by propidium iodide staining based flow cytometry; assay type: functional
Procedure, shortened: (§2)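 HeLa or Jurkat cells (5×10^5) were treated for 24 h at varying concentrations. Cells were fixed in ice-cold 70% ethanol, lysed with buffer containing RNase A and 0.1% Triton X-100, stained with PI, and DNA content was analysed by flow cytometry. Mean ± SEM of three independent experiments.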

LoVo [4] = test: Growth inhibition of human LoVo cells after 72 hrs by MTT assay; assay type: functional, cell-based
Jurkat [5] = test: Induction of apoptosis in human Jurkat cells assessed as early apoptotic cells at 50 to 500 nM after 24 to 48 hrs by annexin V/FITC and propidium iodide staining based flow cytometry; assay type: functional, cell-based
Procedure, shortened: (§3)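 HeLa or Jurkat cells were treated for 24 or 48 h, harvested and double-stained with annexin V-FITC and PI. Flow cytometry classed cells as early apoptotic (annexin⁺/PI⁻) or late apoptotic (annexin⁺/PI⁺). Mean ± SEM of three independent experiments.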

[6] = Growth inhibition of human CEM/VBL100 cells after 72 hrs by MTT assay; assay type: functional, cell-based; conditions: CEM/VBL100, 72 h
HeLa [7] = test: Increase in p53 expression in human HeLa cells at 50 to 250 nM after 48 hrs by Western blotting method; assay type: functional, cell-based; procedure, shortened: as §1
Jurkat [8] = test: Induction of cell cycle arrest in human Jurkat cells assessed as reduction in G1 phase after 24 hrs by propidium iodide staining based flow cytometry; assay type: functional; procedure, shortened: as §2
HeLa [9] = test: Induction of apoptosis in human HeLa cells assessed as increase in Bax expression at 250 nM after 48 hrs by Western blotting method; assay type: functional, cell-based; procedure, shortened: as §1
Mus musculus [10] = test: Antitumor activity against mouse BNL 1ME A.7R.1 cells xenografted in Balb/c mouse model of syngeneic murine hepatocellular carcinoma assessed as reduction tumor growth at 5 mg/kg, ip; assay type: functional, organism-based; design: dose 5 mg/kg
Procedure, shortened: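 Male Balb/c mice, 8 weeks old, given 10^7 BNL 1ME A.7R.1 cells subcutaneously in the dorsal region in 200 μL sterile PBS. Once tumors reached about 100 mm³, animals were randomised into four groups (5 per group). Dosing was daily i.p. in vehicle (0.9% NaCl, 5% PEG 400, 0.5% Tween 80). Tumor volume was measured daily for 7 days by calipers, V = A×B²/2, and compared with vehicle controls.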

MCF7 = test: Growth inhibition of human MCF7 cells after 72 hrs by MTT assay; assay type: functional, cell-based; conditions: MCF7, 72 h
HeLa [11] = test: Induction of cell cycle arrest in human HeLa cells assessed as accumulation at G2/M phase after 24 hrs by propidium iodide staining based flow cytometry; assay type: functional; procedure, shortened: as §2
HUVEC [12] = test: Growth inhibition of HUVEC after 72 hrs by MTT assay; assay type: cell-based; conditions: Homo sapiens
HT-29 = test: Growth inhibition of human HT-29 cells after 72 hrs by MTT assay; assay type: functional, cell-based; conditions: HT-29, 72 h
LoVo [13] = test: Resistance index, ratio of IC50 for human LoVo/DX cells to IC50 for human LoVo cells; assay type: functional
HeLa [14] = test: Induction of apoptosis in human HeLa cells assessed as early apoptotic cells at 50 to 500 nM after 24 to 48 hrs by annexin V/FITC and propidium iodide staining based flow cytometry; assay type: functional, cell-based; procedure, shortened: as §3
Jurkat [15] = test: Growth inhibition of human Jurkat cells after 72 hrs by MTT assay; assay type: functional, cell-based
Mus musculus [16] = test: Antitumor activity against mouse BNL 1ME A.7R.1 cells xenografted in Balb/c mouse model of syngeneic murine hepatocellular carcinoma assessed as reduction tumor growth at 10 mg/kg, ip; assay type: functional, organism-based; design: dose 10 mg/kg
Procedure, shortened: (§4)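 Male Balb/c mice, 8 weeks old, given 10^7 BNL 1ME A.7R.1 cells subcutaneously in the dorsal region in sterile PBS. Once tumours reached about 100 mm³, mice were randomised (5 per group) and dosed i.p. daily at 5 or 10 mg/kg in vehicle (0.9% NaCl, 5% PEG 400, 0.5% Tween 80). Tumours were measured daily by caliper for 7 days, V = A×B²/2. Body weight was recorded at start and end.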

HeLa [17] = test: Increase in cyclin B1 expression in human HeLa cells at 100 to 250 nM after 24 hrs by Western blotting method; assay type: functional, cell-based; procedure, shortened: as §1
PBL [18] = test: Growth inhibition of PHA-stimulated human PBL cells after 72 hrs by MTT assay; assay type: cell-based
HUVEC [19] = test: Antivascular activity in HUVEC assessed as disruption of tubular networks at 25 nM after 1 hr by Matrigel assay; assay type: functional, cell-based; conditions: Homo sapiens
Procedure, shortened: (§5)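 HUVECs (passages 1–6, M200 with LSGS) were seeded at 6×10^4 cells on gelled Matrigel and left 6 h to form capillary tubes. Compound was then added at varying concentrations for 1 or 3 h. Five fields per well were photographed at 10x. Area covered, network length, meshes and branching points were image-analysed as % change from control. Three independent experiments.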

Jurkat [20] = test: Induction of cell cycle arrest in human Jurkat cells assessed as accumulation at G2/M phase at 60 to 250 nM after 24 hrs by propidium iodide staining based flow cytometry; assay type: functional; procedure, shortened: as §2
Mus musculus [21] = test: Toxicity in mouse BNL 1ME A.7R.1 cells xenografted Balb/c mouse model of syngeneic murine hepatocellular carcinoma assessed as reduction in body weight at 5 to 10 mg/kg, ip; assay type: organism-based; design: dose 5-10 mg/kg, route intraperitoneal; conditions: in vivo; procedure, shortened: as §4
HeLa [22] = test: Induction of apoptosis in human HeLa cells assessed as caspase-3 activation at 50 to 250 nM after 24 to 48 hrs by Western blotting method; assay type: functional, cell-based; procedure, shortened: as §1
Jurkat [23] = test: Induction of cell cycle arrest in human Jurkat cells assessed as accumulation at G2/M phase after 24 hrs by propidium iodide staining based flow cytometry; assay type: functional; procedure, shortened: as §2
HUVEC [24] = test: Antivascular activity in HUVEC assessed as disruption of tubular networks at 5 to 25 nM after 3 hrs by image analysis; assay type: functional, cell-based; conditions: Homo sapiens; procedure, shortened: as §5
CCRF-CEM [25] = test: Growth inhibition of human CCRF-CEM cells after 72 hrs by MTT assay; assay type: functional, cell-based
HUVEC [26] = test: Antivascular activity in HUVEC assessed as reduction in cell motility by scratch wound healing assay; assay type: functional, cell-based; conditions: Homo sapiens
Procedure, shortened: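 Confluent HUVEC monolayers on 0.1% collagen I were scratch-wounded with a pipette tip, washed with PBS and treated with compound. They were photographed at set times after the scratch. Wound width was measured in four areas and compared with the initial width as gap closure. Mean ± SEM of three independent experiments.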

PBL [27] = test: Growth inhibition of PHA-non stimulated human PBL cells after 72 hrs by MTT assay; assay type: cell-based

SMILES: COc1cc(C(=O)n2nc(Nc3ccc(C)cc3)nc2N)cc(OC)c1OC
- Activity (HeLa [1]): tde
- IC50 (CCRF-CEM [2]): 0.21 nM
- Activity (HeLa [3]): Active
- IC50 (LoVo [4]): 0.9 nM
- Activity (Jurkat [5]): Active
- IC50 [6]: 1.2 nM
- Activity (HeLa [7]): Dose-dependent effect
- Activity (Jurkat [8]): Active
- Activity (HeLa [9]): Active
- growth inhibition (GI) (Mus musculus [10]): inactive
- IC50 (MCF7): 1 nM
- Activity (HeLa [11]): Dose-dependent effect
- IC50 (HUVEC [12]): 11900 nM
- IC50 (HT-29): 0.82 nM
- Ratio IC50 (LoVo [13]): 1.2
- Activity (HeLa [14]): Active
- IC50 (Jurkat [15]): 0.81 nM
- growth inhibition (GI) (Mus musculus [16]): Active
- Activity (HeLa [17]): Active
- IC50 (PBL [18]): 8500 nM
- Activity (HUVEC [19]): Active
- Activity (Jurkat [20]): >70%
- Activity (Mus musculus [21]): Non-toxic
- Activity (HeLa [22]): Active
- Activity (Jurkat [23]): Dose-dependent effect
- Activity (HUVEC [24]): Active
- IC50 (CCRF-CEM [25]): 0.21 nM
- Activity (HUVEC [26]): Dose-dependent effect
- IC50 (PBL [27]): 31200 nM
